Rev-erbA mod: modulators of Rev-erb alpha DNA binding, primary screen, biochemical, FITC-DNA, fluorescence polarization, uHTS | Rev-erbα–FITC-DNA binding, 90 min | activity, % at 10 µM | actives 0.79% (n = 370,000) | AID 1259318, 2017;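 active means activity above about 14%, limit read from the data; passing the limit was not always enough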;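 further: 0% = DMSO wells with 35 nM protein and 100% = DMSO wells with 750 nM protein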
Target sequence (P20393 whole entry, looked up): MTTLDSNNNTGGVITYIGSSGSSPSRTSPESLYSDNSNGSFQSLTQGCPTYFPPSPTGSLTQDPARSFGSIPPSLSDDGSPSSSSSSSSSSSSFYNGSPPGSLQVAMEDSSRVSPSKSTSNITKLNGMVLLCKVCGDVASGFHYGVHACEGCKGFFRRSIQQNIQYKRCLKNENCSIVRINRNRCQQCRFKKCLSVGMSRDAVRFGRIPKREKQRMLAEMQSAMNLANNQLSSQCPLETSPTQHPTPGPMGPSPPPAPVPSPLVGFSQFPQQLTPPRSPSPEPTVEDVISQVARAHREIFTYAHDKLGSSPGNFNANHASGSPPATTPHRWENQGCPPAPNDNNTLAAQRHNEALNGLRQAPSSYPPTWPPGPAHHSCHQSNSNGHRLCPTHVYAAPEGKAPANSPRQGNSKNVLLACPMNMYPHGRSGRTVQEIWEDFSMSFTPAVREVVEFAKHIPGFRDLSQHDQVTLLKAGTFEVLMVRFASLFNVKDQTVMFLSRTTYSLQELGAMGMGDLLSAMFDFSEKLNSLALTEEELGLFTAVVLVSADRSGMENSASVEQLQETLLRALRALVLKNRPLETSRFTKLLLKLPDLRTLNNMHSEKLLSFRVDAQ
NR2E3 ag-1: inhibitors of NR2E3-RetCOR corepressor binding, primary screen, NR2E3 agonist project, biochemical, TR-FRET, GST-NR2E3, biotin-RetCOR; 1536-well; inhibition of corepressor binding, % at 4.78 µM; actives 0.12% (n = 320,000); AID 2300, 2010;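 active means percent inhibition above the cutoff of mean plus 3 SD of all tested compounds, set per screening campaign, cut at about 20% in these data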;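 further: 0% = DMSO wells and 100% = biotin wells as full block of FRET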
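System: GST-NR2E3 and biotin-RetCOR proteins; probe or stimulus: 7 nM biotin-RetCOR; doses: compound at 4.8 µM, single dose; schedule: Compound–protein incubation for 5 h at 4 °C; detection: time-resolved FRET; read-out: percent inhibition; controls: biotin wells as high control, 0.6% DMSO wells as low control; format: 1536-well plates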
PG9 binder: binders of HIV-1 gp120 antibody PG9, primary screen, biochemical, TR-FRET; HIV-1 gp120 / PG9 antibody interaction; TR-FRET gp120-PG9 antibody binding; inhibition, % at 6.7 µM; actives 0.43% (n = 360,000); AID 624416, 2012; in the data active means inhibition above about 8.5%
NR2E3 ag-2: NR2E3 agonists in two-hybrid cells, primary screen, cell-based, luminescence, CHO-S, Gal4-NCOR/VP16-NR2E3 | Photoreceptor-specific nuclear receptor (Homo sapiens), Q9Y5X4 | luciferase | inhibition of corepressor binding, % at 3.98 µM | actives 0.35% (n = 360,000) | AID 602229, 2012;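 active means inhibition above the mean of all tested compounds plus 3 SD, cut at about 70% in these data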;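 further: 0% = DMSO with NR2E3 transfected cells and 100% = cells lacking NR2E3 construct; higher means lower luciferase signal from less NR2E3 corepressor binding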
SKN-1 block: suppressors of acrylamide-induced Pgst-4::GFP reporter in worms, primary screen, SKN-1 inhibitor project, whole organism, uHTS, GFP/RFP fluorescence ratio, strain VP596. inhibition, % at 21.8 µM. C. elegans VP596 Pgst-4::GFP/RFP ratio, 24 h. actives 0.49% (n = 360,000);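 active means interference check ratio from 0.5 to 1.5 plus GFP to RFP signal ratio inhibition reaching or exceeding a fixed threshold, cut at about 30% in these data, passing the limit was not always enough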
MT1-MMP act inh: blockers of MT1-MMP proenzyme processing, primary screen, HT1080 RFP-PRO-GFP cells, GFP/RFP fluorescence | Matrix metalloproteinase-14 (Homo sapiens), P50281 | GFP/RFP ratio fluorescence, overnight; percent of plate control window, DMSO zero | GFP/RFP ratio change, % at 20 µM | actives 0.061% (n = 360,000);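 active means GFP/RFP ratio change of at least 30% with cell ATP level not reduced by more than half and red fluorescence within 50% of control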
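Assay system: RFP-PRO-GFP reporter HT1080 cells; read-out basis: GFP/RFP fluorescence ratio; benchmarks: DMSO wells and RFP-L50D-GFP cells; doses: 20 µM single dose, 1% DMSO; schedule: overnight cell settling, then overnight compound exposure, 37 °C, 5% CO2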
Rev-erbA confirm: modulators of Rev-erb alpha DNA binding, confirmation, biochemical, FITC-DNA, fluorescence polarization, single point. shares compounds with Rev-erbA mod. 90 min. activation, % at 25 µM. actives 61% (n = 3,000);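 active means activation at or above a set limit, or at least 3 SD above the negative control mean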;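 further: 0% = 35 nM protein with DMSO and 100% = 750 nM protein high control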
RORg counter: modulation of RORgamma DNA binding, dose response, counter-screen for Rev-erb alpha modulator project, biochemical, fluorescence polarization, FITC-DNA; actives 8% (n = 910); AID 1259320, 2017; IC50, µM; purified RORgamma protein-FITC-DNA binding; shares compounds with Rev-erbA mod;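 active means Compounds whose fitted half-maximal concentration for disrupting protein-DNA binding is below 10 micromolar; the record names Rev-erb in its text, so the target is in doubt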
* hit, by the source's call; i = inactive; / = no result given. Hits are enriched below; roughly 1.9% of the tested compounds scored in any of these assays.

SMILES | Rev-erbA mod | NR2E3 ag-1 | PG9 binder | NR2E3 ag-2 | SKN-1 block | MT1-MMP act inh | Rev-erbA confirm | others
CS(=O)(=O)c1ccc2nc(NC(=O)c3cc([N+](=O)[O-])cc([N+](=O)[O-])c3)sc2c1 | 5.5 | 1.1 | -0.5 | 6.4 | 1.1 | -2.2 | /
CC(C)(C)C(=O)c1c(N)[nH]c(C(=O)c2ccccc2)c1-c1ccccc1 | 3.4 | / | -2.6 | / | / | / | /
Cn1c(=O)c2c(nc(SCC(=O)c3cccs3)n2Cc2ccc(F)cc2)n(C)c1=O | 133.4* | 1.6 | 0.8 | -7.5 | -1.3 | 0.1 | 99.9* | RORg counter=>40
CNC(=O)COc1ccccc1C(=O)Nc1ccc2c(c1)oc1ccccc12 | 58.2* | -0.8 | 1.0 | 1.5 | -25.3 | -1.7 | 78.8* | RORg counter=i
Fc1cccc(CSc2ncnc3c2oc2ccccc23)c1 | 122.2* | 2.6 | -1.3 | -8.8 | 17.2 | 0.1 | 153.9* | RORg counter=6.31*
CCCn1c(NC(=O)c2ccc(F)cc2)nc2ccccc21 | 25.8* | 1.6 | 2.6 | -14.8 | -12.8 | 6.4 | -0.1
CCCn1c(NC(=O)c2ccc(Br)cc2)nc2ccccc21 | 31.7* | 2.5 | -1.0 | -46.1 | 12.5 | 2.0 | 22.5*
COc1ccc2oc(C(=O)Nc3nc4ccc(S(C)(=O)=O)cc4s3)c(C)c2c1 | 30.8* | -2.8 | -1.1 | 8.8 | -4.3 | 2.3 | 0.3
O=C(/C=C1\OCc2ccccc21)c1ccccc1 | 13.4* | / | 0.8 | / | 3.2 | -0.2 | -3.7
CCOC(=O)CSc1nc(-c2ccc3c(c2)OCO3)ccc1C#N | 19.6* | -0.2 | 1.6 | -59.2 | 12.0 | 5.8 | 17.4*
Cc1ccc(-n2nnc(-c3cc4ccccc4nc3Cl)n2)cc1 | 35.3* | 7.0 | 0.1 | -19.7 | 19.4 | 6.9 | 29.7*
COc1cc(/C=N/NC(=O)c2c(C)nc3ccc(Cl)cn23)cc(OC)c1OC | 49.5* | / | 0.7 | -7.5 | 13.5 | 0.5 | 46.7* | RORg counter=>40
Cc1ccc2cc(CCNC(=O)C(=O)c3c[nH]c4ccccc34)c(=O)[nH]c2c1 | 39.8* | 2.0 | -0.9 | -20.2 | -13.0 | -0.6 | 19.0*
Cc1cc(C)c(C#N)c(N)n1 | -3.7 | 1.6 | -0.2 | 22.4 | -0.3 | -4.0 | /
COC(=O)[C@]12C[C@H](CC(=O)NCC34CC5CC(CC(C5)C3)C4)C(=O)N(CCC3=CCCCC3)C1=C[C@H](COCc1ccccc1)O[C@@H]2C | -12.1 | / | -0.6 | / | / | / | /
O=S(=O)(c1cccc2cccnc12)N1CCC(c2cn3ccccc3n2)CC1 | -2.5 | / | / | / | / | / | /
COC(=O)c1cc(Br)c(=O)n(-c2ccccn2)c1 | -0.8 | 0.1 | 0.9 | 21.5 | -38.1 | -7.0 | /
CCSc1nnc(-c2ccc(C)cc2)c2ccccc12 | -2.3 | 0.8 | 1.1 | 5.8 | 7.7 | 2.8 | /
CCc1cc2cc3c(cc2nc1SCC(=O)Nc1c[nH]c(=O)[nH]c1=O)OCO3 | 186.8* | 5.5 | 0.8 | -6.1 | 19.7 | -1.2 | 171.6* | RORg counter=>40
Cc1ccc(C(=O)N2CCC(Oc3cccnc3)CC2)c(C)c1 | -4.4 | / | / | / | / | / | /
CCCCCCCCCCCCNC[C@@H]1CSCCS(=O)(=O)N1 | 1.1 | / | -0.9 | / | / | / | /

Assay outcomes from PubChem BioAssay.
